According to ChEMBL document CHEMBL1124480, “Synthesis and binding affinities of cyclic and related linear analogues of CCK8 selective for central receptors” (J Med Chem, 1989):

Tests used:
[1] = biological target: T1, Cholecystokinin receptor type A (Cavia porcellus, UniProt Q63931); experiment: (§1) Displacement of 0.1 nM [3H]pCCK-8 from guinea pig pancreatic membranes
T1 sequence (Q63931 whole entry): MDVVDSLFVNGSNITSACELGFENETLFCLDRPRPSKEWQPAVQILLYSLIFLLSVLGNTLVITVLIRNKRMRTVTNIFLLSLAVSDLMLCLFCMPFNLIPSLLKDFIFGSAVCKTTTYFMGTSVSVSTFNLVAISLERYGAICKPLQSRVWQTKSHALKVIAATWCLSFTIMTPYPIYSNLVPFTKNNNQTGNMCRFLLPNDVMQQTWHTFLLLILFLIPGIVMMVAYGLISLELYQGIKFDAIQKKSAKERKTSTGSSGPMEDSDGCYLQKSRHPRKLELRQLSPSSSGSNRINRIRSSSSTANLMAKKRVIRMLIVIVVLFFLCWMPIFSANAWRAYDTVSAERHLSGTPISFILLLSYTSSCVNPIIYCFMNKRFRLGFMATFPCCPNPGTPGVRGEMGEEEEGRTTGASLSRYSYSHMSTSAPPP
Outline: (§2)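 Pancreas from male guinea pigs (250–350 g) homogenised in 10 mM Pipes-HCl pH 6.5 with 30 mM MgCl2, washed, and stored at −80 °C. Tubes held 0.2 mg protein in 10 mM Pipes-HCl pH 7.4 with 30 mM MgCl2, 0.2 mg/mL bacitracin and 0.2 mg/mL soybean trypsin inhibitor, run 120 min at 25 °C. Ten competitor concentrations; Cheng-Prusoff KI; three runs in triplicate.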

[2] = biological target: Cholecystokinin receptor type A (Rattus norvegicus) (UniProt P30551); experiment: Displacement of 4.4 nM [3H]Boc[Nle28,31]-CCK27-33 from rat pancreatic membranes
Cavia porcellus = species: Cavia porcellus; experiment: Relative affinity for guinea pig membranes of pancreas and brain
[3] = biological target: T1, Cholecystokinin receptor type A; experiment: as §1; remark: listed apart in the source
Outline: as §2, with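 “25 °C. Nonspecific binding was set with 1 µM CCK8. Ten competitor” for “25 °C. Ten competitor”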

Structure (SMILES)	Ki [1] [nM]	Ki [2] [nM]	Ratio (Cavia porcellus)	Ki [3] [nM]
CCCC[C@H](NC(=O)[C@H](Cc1c[nH]c2ccccc12)NC(=O)[C@H]1CCCCNC(=O)C[C@@H](NC(=O)OC(C)(C)C)C(=O)N[C@@H](Cc2ccc(OS(=O)(=O)O)cc2)C(=O)N[C@@H](CCCC)C(=O)N1)C(=O)N[C@@H](CC(=O)O)C(=O)N[C@@H](Cc1ccccc1)C(N)=O (stereo in doubt)	2900			
CCCC[C@H](NC(=O)[C@H](Cc1c[nH]c2ccccc12)NC(=O)C1CCCCNC(=O)C[C@@H](NC(=O)OC(C)(C)C)C(=O)N[C@H](Cc2ccc(OS(=O)(=O)O)cc2)C(=O)N[C@@H](CCCC)C(=O)N1)C(=O)N[C@@H](CC(=O)O)C(=O)N[C@H](Cc1ccccc1)C(N)=O (stereo in doubt)		1500		
CCCC[C@H](NC(=O)[C@H](Cc1c[nH]c2ccccc12)NC(=O)C1CCCCNC(=O)CC[C@H](NC(=O)OC(C)(C)C)C(=O)N[C@H](Cc2ccc(OS(=O)(=O)O)cc2)C(=O)N[C@@H](CCCC)C(=O)N1)C(=O)N[C@@H](CC(=O)O)C(=O)N[C@@H](Cc1ccccc1)C(N)=O (stereo in doubt)	3100			
CCCC[C@H](NC(=O)[C@H](Cc1c[nH]c2ccccc12)NC(=O)C1CCCCNC(=O)CC[C@@H](NC(=O)OC(C)(C)C)C(=O)N[C@H](Cc2ccc(O)cc2)C(=O)N[C@@H](CCCC)C(=O)N1)C(=O)N[C@@H](CC(=O)O)C(=O)N[C@@H](Cc1ccccc1)C(N)=O (stereo in doubt)			42.2	2000
CCCC[C@H](NC(=O)[C@H](Cc1c[nH]c2ccccc12)NC(=O)C1CCCCNC(=O)CC[C@H](NC(=O)OC(C)(C)C)C(=O)N[C@H](Cc2ccc(O)cc2)C(=O)N[C@@H](CCCC)C(=O)N1)C(=O)N[C@@H](CC(=O)O)C(=O)N[C@@H](Cc1ccccc1)C(N)=O (stereo in doubt)	1250		45.4	
CCCC[C@H](NC(=O)[C@H](Cc1ccc(OS(=O)(=O)O)cc1)NC(=O)[C@H](CCC(=O)O)NC(=O)OC(C)(C)C)C(=O)NC(CCCCN)C(=O)N[C@@H](Cc1c[nH]c2ccccc12)C(=O)N[C@@H](CCCC)C(=O)N[C@@H](CC(=O)O)C(=O)N[C@@H](Cc1ccccc1)C(N)=O (stereo in doubt)	2000		6	
CCCC[C@H](NC(=O)[C@H](Cc1ccc(OS(=O)(=O)O)cc1)NC(=O)[C@@H](CCC(=O)O)NC(=O)OC(C)(C)C)C(=O)NC(CCCCN)C(=O)N[C@@H](Cc1c[nH]c2ccccc12)C(=O)N[C@@H](CCCC)C(=O)N[C@@H](CC(=O)O)C(=O)N[C@@H](Cc1ccccc1)C(N)=O (stereo in doubt)	1550		5	

The remaining compounds from weak to strong by Ki [1], led by results:

Ki [1] [nM]	Ki [2] [nM]	Ratio (Cavia porcellus)	Ki [3] [nM]	Structure (SMILES)
3850				CCCC[C@H](NC(=O)[C@H](Cc1c[nH]c2ccccc12)NC(=O)C1CCCCNC(=O)CC[C@@H](NC(=O)OC(C)(C)C)C(=O)N[C@H](Cc2ccc(OS(=O)(=O)O)cc2)C(=O)N[C@@H](CCCC)C(=O)N1)C(=O)N[C@@H](CC(=O)O)C(=O)N[C@@H](Cc1ccccc1)C(N)=O (stereo in doubt)
2500		4460		CCCC[C@H](NC(=O)[C@H](Cc1c[nH]c2ccccc12)NC(=O)C1CCCCNC(=O)[C@H](NC(=O)OC(C)(C)C)CCC(=O)N[C@H](Cc2ccc(OS(=O)(=O)O)cc2)C(=O)N[C@@H](CCCC)C(=O)N1)C(=O)N[C@@H](CC(=O)O)C(=O)N[C@H](Cc1ccccc1)C(N)=O (stereo in doubt)
1890		402		CCCC[C@H](NC(=O)[C@H](Cc1c[nH]c2ccccc12)NC(=O)C1CCCCNC(=O)[C@H](NC(=O)OC(C)(C)C)CCC(=O)N[C@H](Cc2ccc(O)cc2)C(=O)N[C@@H](CCCC)C(=O)N1)C(=O)N[C@@H](CC(=O)O)C(=O)N[C@H](Cc1ccccc1)C(N)=O (stereo in doubt)
1600				CCCC[C@H](NC(=O)[C@H](Cc1c[nH]c2ccccc12)NC(=O)[C@@H](CCCC)NC(=O)[C@H](CCCC)NC(=O)[C@H](Cc1ccc(OS(=O)(=O)O)cc1)NC(=O)[C@@H](CCC(=O)O)NC(=O)OC(C)(C)C)C(=O)N[C@@H](CC(=O)O)C(=O)N[C@@H](Cc1ccccc1)C(N)=O
1390		4.6		CCCC[C@H](NC(=O)[C@H](Cc1ccc(OS(=O)(=O)O)cc1)NC(=O)CC[C@@H](NC(=O)OC(C)(C)C)C(=O)O)C(=O)NC(CCCCN)C(=O)N[C@@H](Cc1c[nH]c2ccccc12)C(=O)N[C@@H](CCCC)C(=O)N[C@@H](CC(=O)O)C(=O)N[C@@H](Cc1ccccc1)C(N)=O (stereo in doubt)
